Calls of active or inactive are those of the source. The calls are words filed in the database; no cut-off is given here.
Experiments:
[1] = system: HEL; assay: Induction of cell cycle arrest in human HEL cells assessed as accumulation of cells at G0/G1 phase measured after 1 hrs by flow cytometry; format: functional, cell-based
Summary of the method: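 HEL cells (2×10^5/well) were given DMSO or compound, then fixed in ice-cold 70% ethanol at 4 °C overnight and washed in PBS. Cells were stained 1 h at 37 °C in the dark with PBS containing 50 µg/mL PI and 100 µg/mL RNase. DNA content was analyzed by flow cytometry.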

[2] = system: MCF7; assay: Potency index, ratio of fangchinoline IC50 to test compound IC50 for human MCF-7 cells; format: functional
[3] = system: HEL; assay: Induction of cell cycle arrest in human HEL cells assessed as up regulation of p21 incubated for 1 hr by Western blot analysis; format: functional, cell-based
Summary of the method: (§1)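 HEL cells were lysed in RIPA after compound or DMSO treatment. Lysates were run on 10% SDS-PAGE, transferred to PVDF and blocked in 5% BSA for 1 h. Blots were probed overnight at 4 °C with antibodies to PARP, caspase-3, caspase-9, c-MYC or p21, then HRP secondary for 2 h, and detected by ECL. β-actin served as loading control.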

[4] = system: MDA-MB-231; assay: Potency index, ratio of fangchinoline IC50 to test compound IC50 for human MDA-MB-231 cells; format: functional
[5] = system: HEL; assay: Induction of apoptosis in human HEL cells assessed as increase in PARP cleavage by Western blot analysis; format: functional, cell-based; summary of the method: as §1
[6] = system: HEL; assay: Potency index, ratio of fangchinoline IC50 to test compound IC50 for human HEL cells; format: functional
[7] = system: HEL; assay: Cytotoxicity against human HEL cells assessed as reduction in cell viability incubated for 48 hrs by MTT assay; format: functional, cell-based
Summary of the method: (§2)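 MTT viability after 48 h exposure. Cells (1×10^4/well) were allowed 24 h at 37 °C before dosing. Leukemia lines were grown in RPMI and breast lines in high-glucose DMEM, each with 5% FBS under 5% CO2. MTT was added for 4 h, formazan dissolved in DMSO, and absorbance read at 490 nm. Triplicate wells; values averaged over at least 3 independent experiments.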

[8] = system: HEL; assay: Induction of apoptosis in human HEL cells assessed as increase in caspase 9 cleavage by Western blot analysis; format: functional, cell-based; summary of the method: as §1
[9] = system: MCF7; assay: Potency index, ratio of vincristine IC50 to test compound IC50 for human MCF-7 cells; format: functional
[10] = Inhibition of AKT (unknown origin) by ELISA assay; design: species or system Homo sapiens
Summary of the method: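 Akt kinase activity kit run per the manufacturer's protocol. Akt source was lysate of compound-treated human leukemia HEL cells, purified on a Mono Q anion-exchange column before the kinase measurement. HEL cells were grown in RPMI with 5% FBS at 37 °C and 5% CO2. The value is reported as an IC50.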

[11] = system: MDA-MB-231; assay: Cytotoxicity against human MDA-MB-231 cells assessed as reduction in cell viability incubated for 48 hrs by MTT assay; format: functional, cell-based; details: MDA-MB-231, 48 h; summary of the method: as §2
[12] = system: HEL; assay: Antiproliferative activity against human HEL cells assessed as reduction in cell viability at 0.5 to 2 uM by MTT assay; format: functional, cell-based; details: dose 0.5-2 µM, time 12.0 hrs, TDE = time-dependent effect
Summary of the method: (§3)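 HEL cells were kept in RPMI with 5% FBS at 37 °C and 5% CO2. They were seeded at 1×10^4/well and given 24 h before dosing. Exposure ran 12, 24, 36, 48 or 72 h, then MTT was added for 4 h, formazan dissolved in DMSO, and absorbance read at 490 nm. Triplicate wells, repeated at least three times.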

[13] = system: MCF7; assay: Cytotoxicity against human MCF-7 cells assessed as reduction in cell viability incubated for 48 hrs by MTT assay; format: functional, cell-based; details: MCF7, 48 h; summary of the method: as §2
[14] = system: HEL; assay: Inhibition of ERK phosphorylation in human HEL cells at 2.5 uM after 8 hrs by Western blot analysis; format: cell-based
Summary of the method: (§4)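 HEL cells were treated with 2.5 µM for 8 h, with DMSO as control. RIPA lysates were run on 10% SDS-PAGE and transferred to PVDF. Blots were blocked in 5% BSA, incubated overnight at 4 °C with antibodies to total and phospho Akt, ERK and JNK, then HRP secondary, and detected by ECL. Bands were normalized to β-actin; means ± SD of triplicates in three independent runs; t-test.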

[15] = system: HEL; assay: Potency index, ratio of vincristine IC50 to test compound IC50 for human HEL cells; format: functional
[16] = system: HEL; assay: Induction of apoptosis in human HEL cells assessed as necrotic cells by Annexin-V/propidium iodide staining-based flow cytometric analysis (reference value: 0.34%); format: functional
[17] = system: HEL; assay: Induction of apoptosis in human HEL cells assessed as increase in caspase 3 cleavage by Western blot analysis; format: functional, cell-based; summary of the method: as §1
[18] = system: HEL; assay: Inhibition of Akt in human HEL cells assessed as PI3K/AKT phosphorylation at 2.5 uM after 8 hrs by Western blot analysis; format: cell-based; summary of the method: as §4
[19] = system: MDA-MB-231; assay: Potency index, ratio of vincristine IC50 to test compound IC50 for human MDA-MB-231 cells; format: functional
[20] = system: HEL; assay: Induction of apoptosis in human HEL cells assessed as increase in JNK phosphorylation at 2.5 uM after 8 hrs by Western blot analysis; format: functional, cell-based; summary of the method: as §4
[21] = system: HEL; assay: Antiproliferative activity against human HEL cells assessed as reduction in cell viability incubated for 12 to 72 hrs by MTT assay; format: functional, cell-based; details: dose 0.5-2 µM, time 12-72 hrs; summary of the method: as §3
[22] = system: HEL; assay: Induction of apoptosis in human HEL cells assessed as early apoptotic cells by Annexin-V/propidium iodide staining-based flow cytometric analysis (reference value: 2.26%); format: functional
[23] = system: HEL; assay: Induction of apoptosis in human HEL cells assessed as late apoptotic cells by Annexin-V/propidium iodide staining-based flow cytometric analysis (reference value: 0.76%); format: functional
[24] = system: HEL; assay: Induction of apoptosis in human HEL cells assessed as viable cells by Annexin-V/propidium iodide staining-based flow cytometric analysis (reference value: 96.62%); format: functional
[25] = system: HEL; assay: Induction of cell cycle arrest in human HEL cells assessed as down regulation of cMyc incubated for 1 hr by Western blot analysis; format: functional, cell-based; summary of the method: as §1
[26] = system: K562; assay: Cytotoxicity against human K562 cells assessed as reduction in cell viability incubated for 48 hrs by MTT assay; format: functional, cell-based; details: K562, 48 h; summary of the method: as §2

In the case of `COc1ccc2cc1Oc1ccc(cc1)C[C@H]1c3cc(c(OC)cc3CCN1C)Oc1c(OC(=O)C3CCCS3)c(OC)cc3c1[C@H](C2)N(C)CC3` (stereo partly specified), the Activity [1] is reported as “Active”, the “Ratio IC50” value [2] is reported as 9 and the Activity [3] is reported as “Active”. The “Ratio IC50” value [4] was 36, the Activity [5] was “Active” and the “Ratio IC50” value [6] was 15. The IC50 [7] was 1520 nM, the Activity [8] was “Active” and the “Ratio IC50” value [9] was 10. For the same compound, the IC50 [10] was 550 nM, the IC50 [11] was 1600 nM and the Activity [12] was “Tde”. For the same compound, the IC50 [13] was 4010 nM, the inhibition [14] was “Active” and the “Ratio IC50” value [15] was 10. The Activity [16] was 3.38%, the Activity [17] was “Active” and the inhibition [18] was “Active”. For the same compound, the “Ratio IC50” value [19] was 10, the Activity [20] was “Active” and the Activity [21] was “Dose-dependent effect”. The Activity [22] was 19.97%, the Activity [23] was 27.92% and the Activity [24] was 48.12%. For the same compound, the Activity [25] was “Active” and the IC50 [26] was 1530 nM.
